Test results from ChEMBL document CHEMBL1124227, “Effects of sulfur-containing analogues of stearic acid on growth and fatty acid biosynthesis in the protozoan Crithidia fasciculata” (J Med Chem, 1988).

How the values were obtained:
Type in all cases: functional, organism-based
[1] = tested on: Crithidia fasciculata; experiment: Inhibition of dihydrosterculate synthesis in Crithidia fasciculata.; conditions: read-out: I50
How it was run: (§1)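 C. fasciculata (about 1 × 10⁷ organisms) was inoculated into 50 mL growth medium containing the analogue, using duplicate flasks at 3–6 concentrations plus duplicate untreated controls. Cultures were shaken at 25 °C until controls reached 6 × 10⁷ to 9 × 10⁷ organisms/mL. Harvested cells gave free fatty acids, which were converted to methyl esters. Dihydrosterculate was measured as % of total fatty acids by capillary GC-FID on BP1 and Supelcowax 10 columns.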

[2] = tested on: Crithidia fasciculata; experiment: The compound was tested for 50% growth inhibition against Crithidia fasciculata; conditions: read-out: I50
How it was run: (§2)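 Cultures were set up in 50 mL growth medium with the analogue added and inoculated with about 1 × 10⁷ C. fasciculata. Duplicate flasks were run at each of 3–6 concentrations, with duplicate controls. Flasks were shaken at 25 °C, and growth was followed as absorbance change at 535 nm against uninoculated medium (1.0 = 7 × 10⁷ organisms/mL). Runs ended when controls reached 6 × 10⁷ to 9 × 10⁷ organisms/mL.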

[3] = tested on: Crithidia fasciculata; experiment: The compound was tested for 50% growth inhibition against Crithidia fasciculata; No inhibition; how it was run: as §2
[4] = tested on: Crithidia fasciculata; experiment: Inhibition of dihydrosterculate synthesis in Crithidia fasciculata; No inhibition; how it was run: as §1

| SMILES | IC50 [1] [µM] | IC50 [2] [µM] | I50 [3] | I50 [4] |
| --- | --- | --- | --- | --- |
| CCCCCCCCCSCCCCCCCC(=O)NCC(O)CO (centres undefined) | 8 | > 100 |  |  |
| CCCCCCCCSCCCCCCCCC(=O)NCC(O)CO (centres undefined) | 12 | 17 |  |  |
| CCCCCCCCCCCCCCCCCC(=O)NCC(O)CO (centres undefined) |  |  | Not Active | Not Active |
| CCCCCCCCC[S+]([O-])CCCCCCCC(=O)O (centres undefined) |  | > 100 |  | Not Active |
| CCCCCCCCCCSCCCCCCC(=O)O | 0.4 | 0.8 |  |  |
| CCCCCCCCCSCCCCCCCC(=O)O | 0.9 | > 100 |  |  |
| CCCCCCCCSCCCCCCCCC(=O)O | 4 | 10 |  |  |
| CCCCCCCC[S+]([O-])CCCCCCCCC(=O)O (centres undefined) |  | > 100 |  | Not Active |
| CCCCCCCSCCCCCCCCCC(=O)O | 3 | 3 |  |  |
| CCCCCCCCCCCCCCCCCC(=O)O [STEARIC ACID] |  |  |  | Not Active |
